Activity calls are given as the source filed them. No cut-off for these calls is given here.
Columns and labels:
[1] = Acute toxicity in Swiss albino mouse assessed as absolute liver weight at 50 mg/kg, po measured after 7 days (reference value: 1.11 +/- 0.04 g); format: organism-based; conditions: in vivo, 168 h, time 7 day
[2] = Acute toxicity in Swiss albino mouse assessed as monocyte count at 1000 mg/kg, po measured after 7 days (reference value: 12.58 +/- 2.86 %); format: organism-based; conditions: in vivo, 168 h, time 7 day
[3] = Acute toxicity in Swiss albino mouse assessed as albumin level at 1000 mg/kg, po measured after 7 days (reference value: 3.24 +/- 0.30 g/dL); format: organism-based; conditions: in vivo, 168 h, time 7 day
Mus musculus = test: In vivo osteogenic activity in ovariectomized BALB/c mouse assessed as increase in force required to break bone at 1 to 10 mg/kg, po via gavage administered for 1 month by TKC Muromachi bone strength testing method; format: functional, organism-based; conditions: dose 1-10 mg/kg, time 1.0 months
In short: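 Ovariectomized balb/c mice were gavaged with 1 or 10 mg kg-1 daily for one month. Bones were then tested on a bone strength tester for energy, stiffness and force to break. Mean ± SEM compared with the Ovx vehicle group.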

[4] = Acute toxicity in Swiss albino mouse assessed as triglycerides level at 1000 mg/kg, po measured after 7 days (reference value: 58.51 +/- 10.82 mg/dL); format: organism-based; conditions: in vivo, 168 h, time 7 day
[5] = Acute toxicity in Swiss albino mouse assessed as absolute kidney weight at 50 mg/kg, po measured after 7 days (reference value: 0.29 +/- 0.02 g); format: organism-based; conditions: in vivo, 168 h, time 7 day
[6] = Acute toxicity in Swiss albino mouse assessed as body weight at 1000 mg/kg, po observed on day 1 (reference value: 20.38 +/- 0.24 g); format: organism-based; conditions: in vivo, 24 h, time 1 day
[7] = Acute toxicity in Swiss albino mouse assessed as relative lung weight at 1000 mg/kg, po measured after 7 days (reference value: 0.70 +/- 0.08 %); format: organism-based; conditions: in vivo, 168 h, time 7 day
[8] = Acute toxicity in Swiss albino mouse assessed as eosinophil count at 1000 mg/kg, po measured after 7 days (reference value: 6.34 +/- 1.04 %); format: organism-based; conditions: in vivo, 168 h, time 7 day
[9] = Acute toxicity in Swiss albino mouse assessed as relative heart weight at 5 mg/kg, po measured after 7 days (reference value: 0.51 +/- 0.02 %); format: organism-based; conditions: in vivo, 168 h, time 7 day
[10] = Acute toxicity in Swiss albino mouse assessed as SGPT level at 50 mg/kg, po measured after 7 days (reference value: 14.04 +/- 1.45 U/L); format: organism-based; conditions: in vivo, 168 h, time 7 day
[11] = Oral bioavailability in Sprague-Dawley rat at 1 mg/kg measured upto 24 hrs by LC-MS/MS analysis; format: ADME, organism-based; conditions: in vivo
In short: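 Oral (1 mg kg-1, 0.25% CMC) and i.v. (1 mg kg-1 bolus) groups of female SD rats, n = 4 each, sampled to 24 h and assayed by plasma LC-MS/MS. AUC0-∞ = AUC0-t + Clast/kel. %F = (AUC oral × dose i.v.)/(AUC i.v. × dose oral) × 100.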

[12] = Half life in Sprague-Dawley rat at 1 mg/kg, po measured upto 24 hrs by LC-MS/MS analysis; format: ADME, organism-based; conditions: in vivo
In short: (§1)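 Female Sprague-Dawley rats (n = 4), fasted overnight 12–14 h, dosed orally at 1 mg kg-1 as a 0.25% CMC suspension and fed 3 h post-dose. Retro-orbital blood was taken from 0.25 to 24 h. Plasma was hexane-extracted and assayed by LC-MS/MS. Cmax and Tmax were read from the data; other parameters came from non-compartmental analysis. Mean ± S.D.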

[13] = Acute toxicity in Swiss albino mouse assessed as eosinophil count at 5 mg/kg, po measured after 7 days (reference value: 6.34 +/- 1.04 %); format: organism-based; conditions: in vivo, 168 h, time 7 day
[14] = Volume of distribution in Sprague-Dawley rat at 1 mg/kg, iv measured upto 24 hrs by LC-MS/MS analysis; format: ADME, organism-based; conditions: in vivo
Calvarial osteoblast [15] = test: Induction of osteoblast differentiation in mouse calvarial osteoblast assessed as increase in ALP activity using PNPP as substrate at 1 pM incubated for 48 hrs by spectrophotometric analysis; format: functional, cell-based
[16] = Volume of distribution in Sprague-Dawley rat at 1 mg/kg, po measured upto 24 hrs by LC-MS/MS analysis; format: ADME, organism-based; conditions: in vivo; in short: as §1
[17] = Acute toxicity in Swiss albino mouse assessed as monocyte count at 50 mg/kg, po measured after 7 days (reference value: 12.58 +/- 2.86 %); format: organism-based; conditions: in vivo, 168 h, time 7 day
[18] = Elimination rate constant in Sprague-Dawley rat at 1 mg/kg, iv measured upto 24 hrs by LC-MS/MS analysis; format: ADME, organism-based; conditions: in vivo
[19] = Acute toxicity in Swiss albino mouse assessed as relative brain weight at 50 mg/kg, po measured after 7 days (reference value: 1.63 +/- 0.13 %); format: organism-based; conditions: in vivo, 168 h, time 7 day
Calvarial osteoblast [20] = test: Induction of osteoblast differentiation in mouse calvarial osteoblast assessed as increase in ERalpha expression at 1 pM incubated for 48 hrs by Western blot analysis; format: functional, cell-based
In short: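 Calvarial osteoblasts at 60–70% confluence were treated ± compound for 48 h, with 100 pM E2 as positive control. Lysates (30 µg protein) were resolved on 10% SDS-PAGE, transferred to PVDF and probed for ER-α and ER-β with HRP secondaries and ECL detection. Bands were quantified by densitometry normalized to β-actin.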

[21] = Acute toxicity in Swiss albino mouse assessed as basophil count at 300 mg/kg, po measured after 7 days (reference value: 1.50 +/- 0.29 %); format: organism-based; conditions: in vivo, 168 h, time 7 day
[22] = Acute toxicity in Swiss albino mouse assessed as SGOT level at 50 mg/kg, po measured after 7 days (reference value: 31.99 +/- 3.37 U/L); format: organism-based; conditions: in vivo, 168 h, time 7 day
[23] = Acute toxicity in Swiss albino mouse assessed as lymphocyte count at 300 mg/kg, po measured after 7 days (reference value: 37.97 +/- 1.80 %); format: organism-based; conditions: in vivo, 168 h, time 7 day
[24] = Acute toxicity in Swiss albino mouse assessed as absolute liver weight at 1000 mg/kg, po measured after 7 days (reference value: 1.11 +/- 0.04 g); format: organism-based; conditions: in vivo, 168 h, time 7 day
[25] = Acute toxicity in Swiss albino mouse assessed as morbidity at 5 to 1000 mg/kg, po measured after 7 days; format: organism-based; conditions: in vivo, 168 h, dose 5-1000 mg/kg, time 7 day
In short: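 Acute oral toxicity per OECD guidelines 420, 423 and 425. Swiss albino mice received a single oral dose at 5, 50, 300 or 1000 mg kg1 body weight, with vehicle controls. Animals were watched for morbidity, mortality and observational changes over 7 days. Tail-vein blood was then taken for hematology and serum biochemistry. Organs were inspected at sacrifice. n = 6 per group.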

[26] = AUC (0 to 24 hrs) in Sprague-Dawley rat at 1 mg/kg, iv measured upto 24 hrs by LC-MS/MS analysis; format: ADME, organism-based; design: route intravenous, dose 1 mg/kg, time <=24; conditions: in vivo
In short: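 Female Sprague-Dawley rats (n = 4 per route), fasted overnight (12-14 h); 1 mg/kg orally in 0.25% CMC suspension, or an i.v. tail-vein bolus in DMSO-PEG400-ethanol-water (4:3:1:2). Retro-orbital blood was taken up to 24 h, and plasma was extracted with n-hexane (halofantrine IS). LC-MS/MS linear range 0.5-200 ng/mL. AUC0-24 was calculated by the linear trapezoidal rule, non-compartmental; mean ± S.D.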

[27] = Acute toxicity in Swiss albino mouse assessed as relative spleen weight at 1000 mg/kg, po measured after 7 days (reference value: 0.73 +/- 0.14 %); format: organism-based; conditions: in vivo, 168 h, time 7 day

`CCCCN(C)C(=O)CCCCOc1ccc([C@H]2c3ccc(OC)cc3OC(C)(C)[C@@H]2c2ccccc2)cc1` showed an Activity [1] of 1.23 g, an Activity [2] of 12.27% and an Activity [3] of 3.98 g/dL. The Activity (Mus musculus) was “Active”, the Activity [4] was 92.31 mg/dL and the Activity [5] was 0.26 g. For the same molecule, the Activity [6] was 18.42 g, the Activity [7] was 0.75% and the Activity [8] was 5.35%. The Activity [9] was 0.48%, the Activity [10] was 17.18 U/L and the bioavailability [11] was 13.2%. It also gave a half-life [12] of 3.62 h, an Activity [13] of 8.35% and a Vd [14] of 5.61 L/kg. For the same molecule, the Activity (Calvarial osteoblast [15]) was “Active”, the Vd [16] was 5.822 L/kg and the Activity [17] was 12.35%. The k el at 24 h [18] was 5.47e-05 s⁻¹, the Activity [19] was 1.54% and the Activity (Calvarial osteoblast [20]) was “inactive”. For the same molecule, the Activity [21] was 1.25%, the Activity [22] was 40.13 U/L and the Activity [23] was 42.9%. For the same molecule, the Activity [24] was 1.07 g, the Activity [25] was “Non-Toxic” and the AUC(0-t) [26] was 852 ng·h/mL. It also gave an Activity [27] of 0.5%.
